Bridge positions count the residues as written; N and C are the ends. Square brackets hold non-standard residues; d marks the D form. Peptide text beside a SMILES is read from it. * marks the point of attachment. X1 = CC[C@H](C)CCCCC(=O)*; Dab = NCC[C@H](N)C(=O)O
Key:
[1] = system: E. coli ATCC 25922; experiment: MIC, broth microdilution; format: cell-based; conditions: LB + 0.3 mM ZnSO4, 37 °C, 18 h, median of min. triplicates
Outline: (§1)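 Strains from glycerol stocks were grown overnight on blood agar at 37 °C. Single colonies went into TSB and grew to OD600 0.5, then were diluted 100-fold in LB + 0.3 mM ZnSO4 to 10^6 CFU/mL. Two-fold serial dilutions of test compound were made in triplicate in the same medium and mixed 1:1 with inoculum. Plates ran 18 h at 37 °C at 600 rpm. MIC was the median of at least triplicates, read visually.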

[2] = system: E. faecium E0072 (vanA); experiment: MIC, broth microdilution; format: cell-based; conditions: LB + 0.3 mM ZnSO4
Outline: as §1

[3] = system: E. faecium E1130 (vanA); experiment: MIC, broth microdilution; format: cell-based; conditions: LB + 0.3 mM ZnSO4
Outline: as §1

[4] = system: E. faecium E0506 (vanA); experiment: MIC, broth microdilution; format: cell-based; conditions: LB + 0.3 mM ZnSO4
Outline: as §1

[5] = system: E. faecium E0333 (vanA); experiment: MIC, broth microdilution; format: cell-based; conditions: LB + 0.3 mM ZnSO4
Outline: as §1

[6] = system: E. faecium E0341 (vanA); experiment: MIC, broth microdilution; format: cell-based; conditions: LB + 0.3 mM ZnSO4
Outline: as §1

[7] = system: panel of E. faecium clinical isolates carrying the vanA vancomycin resistance gene; experiment: MIC50 / MIC90 over the VRE panel; format: cell-based
[8] = system: E. faecium E6016 (vanA); experiment: MIC, broth microdilution; format: cell-based; conditions: LB + 0.3 mM ZnSO4
Outline: as §1

[9] = system: E. faecium E7413 (vanA); experiment: MIC, broth microdilution; format: cell-based; conditions: LB + 0.3 mM ZnSO4
Outline: as §1

[10] = system: E. faecium E1763 (vanA); experiment: MIC, broth microdilution; format: cell-based; conditions: LB + 0.3 mM ZnSO4
Outline: as §1

[11] = system: E. faecium E155 (vanA); experiment: MIC, broth microdilution; format: cell-based, Enterococcus faecium
Outline: as §1

[12] = system: E. faecium E1441 (vanA); experiment: MIC, broth microdilution; format: cell-based; conditions: LB + 0.3 mM ZnSO4
Outline: as §1

[13] = system: E. faecium E7312 (vanA); experiment: MIC, broth microdilution; format: cell-based; conditions: LB + 0.3 mM ZnSO4
Outline: as §1

[14] = system: E. faecium E0300 (vanA); experiment: MIC, broth microdilution; format: cell-based; conditions: LB + 0.3 mM ZnSO4
Outline: as §1

[15] = system: E. faecium E7319 (vanA); experiment: MIC, broth microdilution; format: cell-based; conditions: LB + 0.3 mM ZnSO4
Outline: as §1

[16] = system: E. faecium E2373 (vanA); experiment: MIC, broth microdilution; format: cell-based; conditions: LB + 0.3 mM ZnSO4
Outline: as §1

[17] = system: E. faecium E1679 (vanA); experiment: MIC, broth microdilution; format: cell-based; conditions: LB + 0.3 mM ZnSO4
Outline: as §1

[18] = system: E. faecium E0745 (vanA); experiment: MIC, broth microdilution; format: cell-based; conditions: LB + 0.3 mM ZnSO4
Outline: as §1

[19] = system: E. faecium E0321 (vanA); experiment: MIC, broth microdilution; format: cell-based; conditions: LB + 0.3 mM ZnSO4
Outline: as §1

[20] = system: E. faecium E0013 (vanA); experiment: MIC, broth microdilution; format: cell-based; conditions: LB + 0.3 mM ZnSO4
Outline: as §1

[21] = system: E. faecium E2297 (vanA); experiment: MIC, broth microdilution; format: cell-based; conditions: LB + 0.3 mM ZnSO4
Outline: as §1

[22] = system: B. subtilis 168; experiment: Membrane fluidity, DiIC12 staining; format: cell-based; conditions: 5 × MIC, DiIC12, 0.3 mM ZnSO4, 30 °C, 0 to 60 min
Outline: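 B. subtilis 168 overnight cultures were diluted 1:200 into LB containing 1% DMSO and 2 µg/mL DiIC12. At OD600 0.3 cells were washed in dye-free medium and given 0.3 mM ZnSO4, then treated at 5× MIC, with daptomycin as positive control. Incubation was at 30 °C and 850 rpm, sampling at 0–60 min for fluorescence microscopy on agarose slides. Representative of three independent experiments.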

[23] = degradation product of bacitracin; cited from earlier work
[24] = calculated over 19 vanA E. faecium clinical isolates, LB + 0.3 mM ZnSO4

With CC[C@H](C)CCCCC(=O)N[C@@H](CCN)C(=O)N[C@H](C(=O)N[C@@H](CCN)C(=O)N[C@H]1CCNC(=O)[C@H]([C@@H](C)O)NC(=O)[C@H](CCN)NC(=O)[C@H](CCN)NC(=O)[C@H](CC(C)C)NC(=O)[C@@H](Cc2ccccc2)NC(=O)[C@H](CCN)NC1=O)[C@@H](C)O [Polymyxin B] (X1-[Dab]T[Dab][Dab][Dab][dF]L[Dab][Dab]T; lactam 4-C (inferred); N-terminus assumed) as the molecule, how does the “MIC E. coli ATCC 25922” value [1] read?
Its value is 2 µg/mL.

Which results are given for CN[C@H](CC(C)C)C(=O)N[C@H]1C(=O)N[C@@H](CC(N)=O)C(=O)N[C@H]2C(=O)N[C@H]3C(=O)N[C@H](C(=O)N[C@H](C(=O)O)c4cc(O)cc(O)c4-c4cc3ccc4O)[C@H](O)c3ccc(c(Cl)c3)Oc3cc2cc(c3O[C@@H]2O[C@H](CO)[C@@H](O)[C@H](O)[C@H]2O[C@H]2C[C@](C)(N)[C@H](O)[C@H](C)O2)Oc2ccc(cc2Cl)[C@H]1O [Vancomycin]?
MIC E. faecium E0072 vanA [2]: >64 µg/mL; MIC E. faecium E1130 vanA [3]: >64 µg/mL; MIC E. faecium E0506 vanA [4]: >64 µg/mL; MIC E. faecium E0333 vanA [5]: >64 µg/mL; MIC E. faecium E0341 vanA [6]: >64 µg/mL; MIC for vancomycin, all strains of the vanA VRE selection ([7]; broader selection of VRE strains all carrying the vanA gene): ≥ 64 µg/mL; MIC50 [7, 24]: >64 µg/mL; MIC90 [7, 24]: >64 µg/mL; MIC E. faecium E6016 vanA [8]: >64 µg/mL; MIC E. faecium E7413 vanA [9]: >64 µg/mL; MIC E. faecium E1763 vanA [10]: >64 µg/mL; MIC E. faecium E155 vanA ([11]; LB + 0.3 mM ZnSO4, 37 °C, 18 h, median of min. triplicates): >64 µg/mL; MIC E. faecium E155 vanA ([11]; Table 2, LB + 0.3 mM ZnSO4): >64 µg/mL; MIC E. faecium E1441 vanA [12]: >64 µg/mL; MIC E. faecium E7312 vanA [13]: >64 µg/mL; MIC E. faecium E0300 vanA [14]: >64 µg/mL; MIC E. faecium E7319 vanA [15]: >64 µg/mL; MIC E. faecium E2373 vanA [16]: >64 µg/mL; MIC E. faecium E1679 vanA [17]: >64 µg/mL; MIC E. faecium E0745 vanA [18]: >64 µg/mL; MIC E. faecium E0321 vanA [19]: >64 µg/mL; MIC E. faecium E0013 vanA [20]: >64 µg/mL; MIC E. faecium E2297 vanA [21]: >64 µg/mL

With Bacitracin as the molecule, how does the “formation of regions of increased fluidity (RIF)” value [22] read?
The value was “to a much lesser degree”.

Which nephrotoxicity [23] does the source give for Bacitracin F here?
Its nephrotoxicity is “nephrotoxic”.

From PMC11260088 (Proceedings of the National Academy of Sciences of the …, 2024)
